Source: ChEMBL document CHEMBL1671679, “Lack of pharmacokinetic interaction between amdoxovir and reduced- and standard-dose zidovudine in HIV-1-infected individuals” (Antimicrob Agents Chemother, 2010)
Values belong to the compound of their own block, whether it stands above or below them.

Key:
[1] = Tmax in HIV-1 infected patient at 500 mg, po bid on day 10 by LC-MS/MS analysis; format: ADME, organism-based; conditions: human, in vivo
Summary of the method: (§1)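 Treatment-naive Hispanic HIV-1-infected adults (≥5,000 RNA copies/ml, CD4 ≥200 cells/mm3). Blood drawn after first dose on day 1 (0–12 h) and after last dose on day 10 (0–48 h) into DCF-containing EDTA tubes to block ex vivo deamination, centrifuged, plasma stored −80°C. Methanol extraction with internal standard, LC-MS/MS (linear 2–3,000 ng ml−1 for AMDX and DXG). Noncompartmental analysis assuming extravascular input; geometric means reported.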

[2] = Half life in HIV-1 infected patient at 500 mg, po bid on day 10 coadministered with 200 mg, po bid zidovudine by LC-MS/MS analysis; format: ADME, organism-based; conditions: human, in vivo
Summary of the method: (§2)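 Untreated Hispanic HIV-1-infected adults (viral load ≥5,000 copies/ml, CD4 ≥200 cells/mm3). Blood was drawn into DCF-containing EDTA tubes on day 1 (0–12 h) and on day 10 (0–48 h post last dose), then stored at −80°C. Plasma was methanol-extracted with an internal standard and run by LC-MS/MS (2–3,000 ng/ml AMDX/DXG; 2–5,000 ng/ml ZDV). Noncompartmental analysis assumed extravascular input; τ = 12 h; geometric means reported; accumulation was taken as AUCτ day 10/day 1.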

Homo sapiens [3] = test: Ratio of AUC (0 to 12 hrs) in HIV-1 infected patient at 500 mg, po bid on day 10 coadministered with 200 mg, po bid zidovudine to AUC (0 to 12 hrs) in HIV-1 infected patient at 500 mg, po bid on day 1 coadministered with 200 mg, po bid zidovudine; format: ADME, organism-based; conditions: in vivo; summary of the method: as §2
[4] = Cmax in HIV-1 infected patient at 500 mg, po bid on day 10 by LC-MS/MS analysis; format: ADME, organism-based; design: dose 500 mg, route oral; conditions: human, in vivo; summary of the method: as §2
[5] = Apparent oral clearance in HIV-1 infected patient at 500 mg, po bid on day 10 coadministered with 200 mg, po bid zidovudine by LC-MS/MS analysis; format: ADME, organism-based; conditions: human, in vivo; summary of the method: as §2
[6] = Half life in HIV-1 infected patient at 500 mg, po bid on day 10 coadministered with 300 mg, po bid zidovudine by LC-MS/MS analysis; format: ADME, organism-based; conditions: human, in vivo; summary of the method: as §2
[7] = Tmax in HIV-1 infected patient at 500 mg, po bid on day 10 coadministered with 200 mg, po bid zidovudine by LC-MS/MS analysis; format: ADME, organism-based; conditions: human, in vivo; summary of the method: as §1
Homo sapiens [8] = test: Tmax in HIV-1 infected patient assessed as beta-D-dioxolane guanosine level at 500 mg, po bid on day 1 by LC-MS/MS analysis; format: ADME, organism-based; conditions: in vivo; summary of the method: as §2
[9] = AUC (0 to 12 hrs) in HIV-1 infected patient at 500 mg, po bid on day 10 coadministered with 200 mg, po bid zidovudine by LC-MS/MS analysis; format: ADME, organism-based; design: dose 500 mg, time < 12 hr, route oral; conditions: human, plasma; summary of the method: as §2
[10] = Tmax in HIV-1 infected patient at 500 mg, po bid on day 10 coadministered with 300 mg, po bid zidovudine by LC-MS/MS analysis; format: ADME, organism-based; conditions: human, in vivo; summary of the method: as §1
[11] = Cmax in HIV-1 infected patient at 500 mg, po bid on day 1 by LC-MS/MS analysis; format: ADME, organism-based; design: dose 500 mg, route oral; conditions: human, in vivo; summary of the method: as §2
[12] = Tmax in HIV-1 infected patient at 500 mg, po bid on day 1 by LC-MS/MS analysis; format: ADME, organism-based; conditions: human, in vivo; summary of the method: as §1
Homo sapiens [13] = test: Ratio of AUC (0 to 12 hrs) in HIV-1 infected patient at 500 mg, po bid on day 10 coadministered with 300 mg, po bid zidovudine to AUC (0 to 12 hrs) in HIV-1 infected patient at 500 mg, po bid on day 1 coadministered with 300 mg, po bid zidovudine; format: ADME, organism-based; conditions: in vivo; summary of the method: as §2
[14] = Half life in HIV-1 infected patient at 500 mg, po bid on day 10 by LC-MS/MS analysis; format: ADME, organism-based; conditions: human, in vivo; summary of the method: as §2
Homo sapiens [15] = test: Ratio of AUC (0 to 12 hrs) in HIV-1 infected patient at 500 mg, po bid on day 10 to AUC (0 to 12 hrs) in HIV-1 infected patient at 500 mg, po bid on day 1; format: ADME, organism-based; conditions: in vivo; summary of the method: as §2
[16] = AUC (0 to 12 hrs) in HIV-1 infected patient at 500 mg, po bid on day 10 coadministered with 300 mg, po bid zidovudine by LC-MS/MS analysis; format: ADME, organism-based; design: dose 500 mg, time < 12 hr, route oral; conditions: human, plasma; summary of the method: as §2
[17] = AUC (0 to 12 hrs) in HIV-1 infected patient at 500 mg, po bid on day 10 by LC-MS/MS analysis; format: ADME, organism-based; design: dose 500 mg, time < 12 hr, route oral; conditions: human, plasma; summary of the method: as §2
[18] = Cmax in HIV-1 infected patient at 500 mg, po bid on day 10 coadministered with 300 mg, po bid zidovudine by LC-MS/MS analysis; format: ADME, organism-based; design: dose 500 mg, route oral; conditions: human, in vivo; summary of the method: as §2
[19] = Cmax in HIV-1 infected patient at 500 mg, po bid on day 10 coadministered with 200 mg, po bid zidovudine by LC-MS/MS analysis; format: ADME, organism-based; design: dose 500 mg, route oral; conditions: human, in vivo; summary of the method: as §2
[20] = Apparent oral clearance in HIV-1 infected patient at 500 mg, po bid on day 10 coadministered with 300 mg, po bid zidovudine by LC-MS/MS analysis; format: ADME, organism-based; conditions: human, in vivo; summary of the method: as §2
[21] = Half life in HIV-1 infected patient at 500 mg, po bid on day 1 by LC-MS/MS analysis; format: ADME, organism-based; conditions: human, in vivo; summary of the method: as §2
[22] = Apparent oral clearance in HIV-1 infected patient at 500 mg, po bid on day 10 by LC-MS/MS analysis; format: ADME, organism-based; conditions: human, in vivo; summary of the method: as §2
[23] = Half life in HIV-1 infected patient on day 10 by LC-MS/MS analysis; format: ADME, organism-based; conditions: human, in vivo; summary of the method: as §2
[24] = Apparent oral clearance in HIV-1 infected patient at 200 mg, po bid on day 10 coadministered with 500 mg, po bid amdoxovir by LC-MS/MS analysis; format: ADME, organism-based; conditions: human, in vivo; summary of the method: as §2
[25] = Apparent oral clearance in HIV-1 infected patient at 300 mg, po bid on day 10 coadministered with 500 mg, po bid amdoxovir by LC-MS/MS analysis; format: ADME, organism-based; conditions: human, in vivo; summary of the method: as §2
[26] = Drug level in HIV-1 infected patient urine assessed as zidovudine-5-O-glucoronide level at 300 mg, po bid on day 10 coadministered with 500 mg, po bid amdoxovir by LC-MS/MS analysis; format: ADME, organism-based; conditions: human, in vivo
Summary of the method: (§3)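 At steady state (day 10), urine collected over one 12-h dose interval was analyzed by LC-MS/MS for AMDX, DXG, ZDV and ZDV-5′-O-glucuronide. Samples were diluted 100-fold, and the assay was linear from 1 to 500 μg/ml. Results are expressed as percentage of the dose recovered as each analyte (geometric means). Subjects were untreated HIV-1-infected adults.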

[27] = Tmax in HIV-1 infected patient on day 10 by LC-MS/MS analysis; format: ADME, organism-based; conditions: human, in vivo
Summary of the method: (§4)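 Untreated Hispanic HIV-infected adults (VL ≥5,000 copies/ml, CD4 ≥200 cells/mm3) dosed orally b.i.d. for 10 days. Methanol extraction with internal standard, then LC-MS/MS for ZDV. Noncompartmental steady-state Tmax reported as geometric mean.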

[28] = Apparent oral clearance in HIV-1 infected patient on day 10 by LC-MS/MS analysis; format: ADME, organism-based; conditions: human, in vivo; summary of the method: as §2
[29] = Half life in HIV-1 infected patient at 200 mg, po bid on day 10 coadministered with 500 mg, po bid amdoxovir by LC-MS/MS analysis; format: ADME, organism-based; conditions: human, in vivo; summary of the method: as §2
[30] = Drug level in HIV-1 infected patient urine assessed as zidovudine-5-O-glucoronide level at 200 mg, po bid on day 10 coadministered with 500 mg, po bid amdoxovir by LC-MS/MS analysis; format: ADME, organism-based; conditions: human, in vivo; summary of the method: as §3
Homo sapiens [31] = organism: Homo sapiens; test: Ratio of AUC (0 to 12 hrs) in HIV-1 infected patient on day 10 to AUC ( 0 to 12 hrs) in HIV-1 infected patient on day 1; format: ADME, organism-based; conditions: in vivo
Summary of the method: (§5)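 Untreated Hispanic HIV-infected adults (VL ≥5,000 copies/ml, CD4 ≥200 cells/mm3) dosed orally b.i.d. Plasma sampled 0–12 h after first dose (day 1) and 0–48 h after last dose (day 10) into DCF-containing EDTA tubes, stored −80°C. ZDV measured by validated LC-MS/MS (linear 2–5,000 ng/ml). Noncompartmental analysis assuming extravascular input. Accumulation taken as AUCτ (τ = 12 h) day 10 / AUCτ day 1, as geometric means.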

[32] = Drug level in HIV-1 infected patient urine at 300 mg, po bid on day 10 coadministered with 500 mg, po bid amdoxovir by LC-MS/MS analysis; format: ADME, organism-based; conditions: human, read-out: Drug uptake; summary of the method: as §3
[33] = Drug level in HIV-1 infected patient urine at 200 mg, po bid on day 10 coadministered with 500 mg, po bid amdoxovir by LC-MS/MS analysis; format: ADME, organism-based; conditions: human, read-out: Drug uptake; summary of the method: as §3
[34] = Half life in HIV-1 infected patient at 300 mg, po bid on day 10 coadministered with 500 mg, po bid amdoxovir by LC-MS/MS analysis; format: ADME, organism-based; conditions: human, in vivo; summary of the method: as §2
[35] = Drug level in HIV-1 infected patient urine on day 10 by LC-MS/MS analysis; format: ADME; conditions: human, read-out: Drug uptake; summary of the method: as §3
[36] = Drug level in HIV-1 infected patient urine on day 10 assessed as zidovudine-5-O-glucoronide level by LC-MS/MS analysis; format: ADME; conditions: human, in vivo; summary of the method: as §3
[37] = Tmax in HIV-1 infected patient at 300 mg, po bid on day 10 coadministered with 500 mg, po bid amdoxovir by LC-MS/MS analysis; format: ADME, organism-based; conditions: human, in vivo; summary of the method: as §4
[38] = Tmax in HIV-1 infected patient at 200 mg, po bid on day 10 coadministered with 500 mg, po bid amdoxovir by LC-MS/MS analysis; format: ADME, organism-based; conditions: human, in vivo; summary of the method: as §4
Homo sapiens [39] = test: Ratio of AUC (0 to 12 hrs) in HIV-1 infected patient at 200 mg, po bid on day 10 coadministered with 500 mg, po bid amdoxovir to AUC (0 to 12 hrs) in HIV-1 infected patient at 200 mg, po bid on day 1 coadministered with 500 mg, po bid amdoxovir; format: ADME, organism-based; conditions: in vivo; summary of the method: as §5
Homo sapiens [40] = test: Ratio of AUC (0 to 12 hrs) in HIV-1 infected patient at 300 mg, po bid on day 10 coadministered with 500 mg, po bid amdoxovir to AUC (0 to 12 hrs) in HIV-1 infected patient at 300 mg, po bid on day 1 coadministered with 500 mg, po bid amdoxovir; format: ADME, organism-based; conditions: in vivo; summary of the method: as §5

Tmax [1]: 2 h | half-life [2]: 1.7 h | Ratio AUC (Homo sapiens [3]): 0.99 | Cmax [4]: 499 ng/mL | CL/F [5]: 74.7 mL/min/kg | half-life [6]: 1.1 h | Tmax [7]: 2.5 h | Tmax (Homo sapiens [8]): 1 h | AUC at 12 h [9]: 1730 ng·h/mL | Tmax [10]: 2.5 h | Cmax [11]: 514 ng/mL | Tmax [12]: 1 h | Ratio AUC (Homo sapiens [13]): 0.67 | half-life [14]: 1.4 h | Ratio AUC (Homo sapiens [15]): 0.95 | AUC at 12 h [16]: 2090 ng·h/mL | AUC at 12 h [17]: 1330 ng·h/mL | Cmax [18]: 714 ng/mL | Cmax [19]: 649 ng/mL | CL/F [20]: 63.5 mL/min/kg | half-life [21]: 1.3 h | CL/F [22]: 91.5 mL/min/kg
SMILES: Nc1nc(N)c2ncn([C@H]3CO[C@@H](CO)O3)c2n1 [AMDOXOVIR]

half-life [23]: 2.2 h | CL/F [24]: 39 mL/min/kg | CL/F [25]: 30 mL/min/kg | Drug uptake [26]: 62.89% | Tmax [27]: 0.5 h | CL/F [28]: 23.2 mL/min/kg | half-life [29]: 2.5 h | Drug uptake [30]: 61.87% | Ratio AUC (Homo sapiens [31]): 1.21 | dose excreted [32]: 6.74% | dose excreted [33]: 5.88% | half-life [34]: 2.4 h | dose excreted [35]: 6.24% | Drug uptake [36]: 61.15% | Tmax [37]: 0.5 h | Tmax [38]: 0.5 h | Ratio AUC (Homo sapiens [39]): 1.04 | Ratio AUC (Homo sapiens [40]): 0.86
SMILES: Cc1cn([C@H]2C[C@H](N=[N+]=[N-])[C@@H](CO)O2)c(=O)[nH]c1=O [ZIDOVUDINE]
